PMC9660540 (Clinical Cancer Research, 2022)
Like-named read-outs stand apart in the source and are kept apart here.

Legend:
[1] = system: metastatic castration-resistant prostate cancer (mCRPC); experiment: PSA response in patients with mCRPC; format: in vivo, human
NSCLC (post-IO) = experiment: Tumor response; format: in vivo, human
[2] = system: metastatic castration-resistant prostate cancer (mCRPC); format: in vivo, human
Procedure, shortened: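 For the signature, baseline whole-blood RNA (PAXgene) was hybridized (25–100 ng) to a 770-gene NanoString panel and ComBat batch-corrected. The score was the median of normalized log2 expression of 14 adenosine genes; the cohort median split high from low.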

[3] = Plasma pharmacokinetics of AZD4635 and active metabolite in patients; format: in vivo, human; details: for half-life: plasma, oral
[4] = system: metastatic castration-resistant prostate cancer (mCRPC); experiment: Tumor response; format: in vivo, human
[5] = healthy volunteers; ref [32]; cited from earlier work
[6] = Dose-limiting toxicity and RP2D, phase Ia dose escalation; format: in vivo, human
Procedure, shortened: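 Phase Ia used Bayesian logistic regression–guided escalation of the oral nanosuspension, with or without durvalumab; capsule cohorts took 75, 150 or 200 mg once daily. A DLT was non-disease-related toxicity before day 21 (monotherapy) or end of cycle 2 (combination), e.g. grade ≥4 neutropenia >7 days or grade ≥3 nonhematologic toxicity.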

CYP1A2 = details: clinical drug–drug interaction study with fluvoxamine; ref [34]; cited from earlier work
[7] = system: intratumoral adenosine signaling; details: ref [12], cited from earlier work

For `Cc1cc(-c2nnc(N)nc2-c2ccc(F)cc2)cc(Cl)n1` [AZD4635], the “Confirmed PSA responses” value [1] was 3.3%, the PSA50 response [1] was 5.0% and the Prostate-specific antigen responses ([1]; responders/evaluable) was 3/60. The “Best response of SD” value (NSCLC (post-IO); NSCLC) was 5 (33.3%) n (%), the “Disease control at 22 Weeks, Yes” value (NSCLC (post-IO); NSCLC Post-IO) was 1 (6.7%) n (%) and the “Median PFS” value [2] was 10.1 weeks. The “PFS probability at 24 weeks” value [2] was 24.2%, the “PFS probability at 24 weeks” value ([2]; AZD4635 monotherapy or plus durvalumab, high blood-adenosine signature) was 48.9% and the “PFS probability at 24 weeks” value ([2]; AZD4635 monotherapy or plus durvalumab, low blood-adenosine signature) was 20.6%. The “Accumulation in exposure (Cmax and AUC)” value ([3]; following multiple dosing) was “minimal accumulation”, the PK profile ([3]; human, in vivo) was “linear and dose-proportional” and the half-life ([3]; human, median t1/2, after a single dose, across doses) was 7.92 to 14.5 h. The half-life ([3]; human, t1/2, overall (range, 11–24 hours)) was roughly 14 h, the “Disease control rate (DCR; CR, PR, or SD for at least 22 weeks)” value ([4]; mCRPC) was 18.0% and the Duration of response ([4]; mCRPC responders, monotherapy and plus durvalumab together) was 2.3 to 34.0 months. The Tumor responses ([4]; mCRPC, responders/evaluable) was 2/39, the “Confirmed PR” value ([4]; mCRPC, tumor response–evaluable population) was 2 patients and the “AUC of capsule formulation compared with nanosuspension, higher by” value [5] was roughly 10%. The “Cmax of capsule formulation compared with nanosuspension, higher by” value [5] was “approximately 27%”, the DLTs ([6]; capsule formulation, doses of up to 200 mg) was “no DLTs” and the “Patients with a DLT” value ([6]; phase Ia, nanosuspension monotherapy 75 mg or 100 mg once daily) was “No patients”. The “Patients with DLTs” value ([6]; phase Ia, nanosuspension monotherapy 125 mg twice daily, out of 3 patients) was 2, the Metabolism (CYP1A2) was “primarily metabolized by CYP1A2” and the “Patients with concordant increases in gene-expression signatures of cytolytic activity and IFNG signaling” value ([7]; among the 5 patients with decreased adenosine signaling) was 4 patients. The “Patients in whom intratumoral adenosine signaling decreased” value ([7]; nanosuspension 75 or 100 mg, 2 weeks of monotherapy, of 7 patients) was 5 patients.
